Data on nine compounds can be found in ChEMBL document CHEMBL1142928, “Substitution at the 8-position of 3''-deoxy-cyclic ADP-carbocyclic-ribose, a highly potent Ca2+-mobilizing agent, provides partial agonists” (Bioorg Med Chem, 2007).

SMILES strings stand for the structures. Active and inactive are the calls of the source. No cut-off for these calls is given here.

Common to all, as to type: functional
Experiment [1] deals with Echinoidea. The experiment is described as follows: Calcium-mobilizing activity in Sea urchin egg homogenate. In a few lines:
(§1)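 Homogenate of Hemicentrotus pulcherrimus sea urchin eggs. Ca2+ release was monitored fluorometrically with fura-2 as the F340/F380 ratio over a range of analogue concentrations. Each response was expressed as the percent change in ratio relative to the response to the maximal cADPcR concentration. EC50 values were taken from dose–response curves.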

For experiment [2], the system named is Echinoidea. The experiment is described as follows: Calcium-mobilizing activity in Sea urchin egg homogenate relative to cADPcR. In a few lines:
as §1

Experiment [3] relates to Echinoidea. The experiment is described as follows: Inhibition of cADPcR-induced calcium release in Sea urchin egg homogenate. In a few lines:
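Hemicentrotus pulcherrimus egg homogenate was read by fura-2 fluorescence ratio (F340/F380). Homogenate was exposed to graded analogue concentrations, then challenged with the maximal concentration of cADPcR. IC50 values were derived from dose-dependent desensitization (cross-desensitization) of the cADPcR-induced Ca2+ release.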

What is called EC50 is the concentration at which the effect is half-maximal. One may read the IC50 as the concentration needed to halve the response being measured.

Turning to `Nc1c2ncn3c2nc[n+]1[C@@H]1C[C@H](COP(=O)([O-])OP(=O)(O)OC[C@H]2O[C@@H]3[C@H](O)[C@@H]2O)C[C@H]1O`, in experiment [1], the EC50 was determined as 17 nM. The Activity in experiment [2] was 100%.
In the case of `Nc1nc2c(N)[n+]3cnc2n1[C@@H]1O[C@H](COP(=O)([O-])OP(=O)(O)OC[C@H]2C[C@@H]3[C@H](O)[C@@H]2O)[C@@H](O)[C@H]1O`, the EC50 in experiment [1] is 89 nM. The Activity in experiment [2] was determined as 33%. The IC50 in experiment [3] was determined as 96 nM.
In the case of `Nc1c2nc(Cl)n3c2nc[n+]1[C@@H]1C[C@H](COP(=O)([O-])OP(=O)(O)OC[C@H]2O[C@@H]3[C@H](O)[C@@H]2O)C[C@H]1O`, the EC50 in experiment [1] was 190 nM. The Activity in experiment [2] is 21%. In experiment [3], the IC50 turned out to be 410 nM.
In the case of `[N-]=[N+]=Nc1nc2c(N)[n+]3cnc2n1[C@@H]1O[C@H](COP(=O)(O)OP(=O)([O-])OC[C@H]2C[C@@H]3[C@H](O)[C@@H]2O)[C@@H](O)[C@H]1O`, in experiment [3], the 50% inhibitory concentration (IC50) was 4200 nM.
With `Nc1c2ncn3c2nc[n+]1[C@@H]1C[C@H](COP(=O)([O-])OP(=O)(O)OC[C@H]2O[C@@H]3[C@H](O)[C@@H]2O)[C@@H](O)[C@H]1O`, the EC50 in experiment [1] amounted to 79 nM.
For the compound `[N-]=[N+]=Nc1nc2c(N)[n+]3cnc2n1[C@@H]1O[C@H](COP(=O)(O)OP(=O)([O-])OC[C@@H]2C[C@@H](O)[C@H]3C2)[C@@H](O)[C@H]1O`, the half-maximal effective concentration (EC50) in experiment [1] was determined as 490 nM. For the same compound, the Activity in experiment [2] worked out at 16%. For the same compound, the half-maximal inhibitory concentration (IC50) in experiment [3] turned out to be 1100 nM.
In the case of `Nc1c2nc(Cl)n3c2nc[n+]1[C@@H]1C[C@H](COP(=O)(O)OP(=O)([O-])OC[C@H]2O[C@@H]3[C@H](O)[C@@H]2O)[C@@H](O)[C@H]1O`, the IC50 in experiment [3] worked out at 3000 nM.
Regarding `Nc1nc2c(N)[n+]3cnc2n1[C@@H]1O[C@H](COP(=O)(O)OP(=O)([O-])OC[C@@H]2C[C@@H](O)[C@H]3C2)[C@@H](O)[C@H]1O`, in experiment [1], the concentration for a half-maximal effect (EC50) is 17 nM. Moreover, the Activity in experiment [2] turned out to be 14%. Moreover, in experiment [3], the 50% inhibitory concentration (IC50) stood at 44 nM.
For `CCCNc1nc2c(N)[n+]3cnc2n1[C@@H]1O[C@H](COP(=O)(O)OP(=O)([O-])OC[C@@H]2C[C@@H](O)[C@H]3C2)[C@@H](O)[C@H]1O`, the outcome in experiment [1] was inactive.
